Source: ChEMBL document CHEMBL1152859, “The novel phosphoramidate derivatives of NSAID 3-hydroxypropylamides: synthesis, cytostatic and antiviral activity evaluations” (Eur J Med Chem, 2009)
Calls of active or inactive are those of the source.

What was measured:
Human alphaherpesvirus 2 = experiment: Antiviral activity against Herpes simplex virus 2 infected in HEL cells assessed as inhibition of virus-induced cytopathicity; type: functional, organism-based
[1] = tested on: Mammalian orthoreovirus 1; experiment: Antiviral activity against Reovirus 1 infected in african green monkey Vero cells assessed as inhibition of virus-induced cytopathicity; type: functional, organism-based
Method in brief: (§1)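 Cells were infected with 100 CCID50 of virus for 2 h, then residual virus was removed. Medium with graded compound concentrations was added and cultures were kept 3 days at 37 °C. Cytopathogenicity was scored microscopically. EC50 is the concentration reducing virus-induced cytopathogenicity by 50%.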

CCRF-CEM = experiment: Cytostatic activity against human CEM cells after 72 hrs by MTT assay; type: functional, cell-based
HeLa = experiment: Cytostatic activity against human HeLa cells after 72 hrs by MTT assay; type: functional, cell-based
Method in brief: (§2)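 Monolayer cells were grown in DMEM with 10% FBS, 2 mM L-glutamine, penicillin and streptomycin at 37 °C under 5% CO2. They were seeded on day 0 at 1 × 10⁴ to 3 × 10⁴ cells/ml and exposed to five 10-fold dilutions (10⁻⁸ to 10⁻⁴ M) for 72 h, with a solvent control. Read-out was MTT. Quadruplicates in three experiments (WI 38: one experiment). IC50 by linear regression of percentage-of-growth.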

MIA PaCa-2 = experiment: Cytostatic activity against human MIAPaCa2 cells after 72 hrs by MTT assay; type: functional, cell-based; details: MIA PaCa-2, 72 h; method in brief: as §2
Human alphaherpesvirus 1 = experiment: Antiviral activity against Herpes simplex virus 1 infected in HEL cells assessed as inhibition of virus-induced cytopathicity; type: functional, organism-based
L1210 = experiment: Cytostatic activity against mouse L1210 cells after 48 hrs by MTT assay; type: functional, cell-based; details: L1210, 48 h
[2] = tested on: Vesicular stomatitis virus; experiment: Antiviral activity against Vesicular stomatitis virus infected in HEL cells assessed as inhibition of virus-induced cytopathicity; type: functional, organism-based
Method in brief: (§3)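 Cell cultures were exposed for 2 h to 100 CCID50 of virus, and residual virus was then removed. Infected cells were further incubated with medium containing varying compound concentrations for 3 days at 37 °C. Virus-induced cytopathogenicity was scored microscopically. EC50 is the concentration giving a 50% reduction of cytopathogenicity.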

Coxsackievirus B4 [3] = experiment: Antiviral activity against Coxsackievirus B4 infected in human HeLa cells assessed as inhibition of virus-induced cytopathicity; type: functional, organism-based; method in brief: as §1
Vaccinia virus = experiment: Antiviral activity against Vaccinia virus infected in HEL cells assessed as inhibition of virus-induced cytopathicity; type: functional, organism-based; details: Orthopoxvirus vaccinia; method in brief: as §3
Punta Toro virus = experiment: Antiviral activity against Punta Toro virus infected in african green monkey Vero cells assessed as inhibition of virus-induced cytopathicity; type: functional, organism-based; method in brief: as §1
[4] = tested on: Human immunodeficiency virus 1; experiment: Antiviral activity against HIV1 3B infected in human CEM cells assessed as inhibition of virus-induced cytopathicity; type: functional, organism-based; details: CCRF-CEM
[5] = tested on: Vesicular stomatitis virus; experiment: Antiviral activity against Vesicular stomatitis virus infected in human HeLa cells assessed as inhibition of virus-induced cytopathicity; type: functional, organism-based; method in brief: as §3
Human alphaherpesvirus 3 = experiment: Antiviral activity against Varicella-Zoster virus infected in HEL cells assessed as inhibition of virus-induced cytopathicity; type: functional, organism-based
NCI-H460 = experiment: Cytostatic activity against human H460 cells after 72 hrs by MTT assay; type: functional, cell-based; details: NCI-H460, 72 h; method in brief: as §2
[6] = tested on: Respiratory syncytial virus; experiment: Antiviral activity against Respiratory syncytial virus infected in human HeLa cells assessed as inhibition of virus-induced cytopathicity; type: functional, organism-based; method in brief: as §1
SW-620 = experiment: Cytostatic activity against human SW620 cells after 72 hrs by MTT assay; type: functional, cell-based; details: SW-620, 72 h; method in brief: as §2
MCF7 = experiment: Cytostatic activity against human MCF7 cells after 72 hrs by MTT assay; type: functional, cell-based; details: MCF7, 72 h; method in brief: as §2
[7] = Cytostatic activity against human Molt4/C8 cells after 72 hrs by MTT assay; type: functional, cell-based; details: MOLT-4, 72 h
[8] = tested on: Human immunodeficiency virus 2; experiment: Antiviral activity against HIV2 ROD infected in human CEM cells assessed as inhibition of virus-induced cytopathicity; type: functional, organism-based; details: CCRF-CEM
Cytomegalovirus = experiment: Antiviral activity against Cytomegalovirus infected in HEL cells assessed as inhibition of virus-induced cytopathicity; type: functional, organism-based
Method in brief: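 Confluent HEL fibroblasts were infected with CMV strains Davis and AD-169 at 100 PFU per well for 2 h, then virus was removed. Graded concentrations were added in duplicate and cultures kept 7 days at 37 °C. Cytopathogenicity was scored microscopically after ethanol fixation and Giemsa staining. EC50 is the 50% reduction.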

Human respirovirus 3 = experiment: Antiviral activity against Parainfluenza-3 virus infected in african green monkey Vero cells assessed as inhibition of virus-induced cytopathicity; type: functional, organism-based; method in brief: as §1
Coxsackievirus B4 [9] = experiment: Antiviral activity against Coxsackievirus B4 infected in african green monkey Vero cells assessed as inhibition of virus-induced cytopathicity; type: functional, organism-based; method in brief: as §1
Sindbis virus = experiment: Antiviral activity against Sindbis virus infected in african green monkey Vero cells assessed as inhibition of virus-induced cytopathicity; type: functional, organism-based; method in brief: as §1
[10] = Cytostatic activity against human WI38 cells after 72 hrs by MTT assay; type: ADME, cell-based; details: WI-38, 72 h; method in brief: as §2

CC(C)Cc1ccc(C(C)C(=O)NCCCO)cc1 (stereo unspecified)
≥ 100 µM: IC50 (MIA PaCa-2)
> 100 µM: IC50 (HeLa) | IC50 (NCI-H460) | IC50 (SW-620) | IC50 (MCF7)
55 µM: IC50 (CCRF-CEM)
93 µM: IC50 [7]
213 µM: IC50 (L1210)
inactive: Activity (Human alphaherpesvirus 2) | Activity [1] | Activity (Human alphaherpesvirus 1) | Activity [2] | Activity (Coxsackievirus B4 [3]) | Activity (Vaccinia virus) | Activity (Punta Toro virus) | Activity [4] | Activity [5] | Activity (Human alphaherpesvirus 3) | Activity [6] | Activity [8] | Activity (Cytomegalovirus) | Activity (Human respirovirus 3) | Activity (Coxsackievirus B4 [9]) | Activity (Sindbis virus)

COC(=O)[C@H](C)NP(=O)(OCCCNC(=O)Cc1c(C)n(C(=O)c2ccc(Cl)cc2)c2ccc(OC)cc12)Oc1ccc(Cl)cc1 (stereo partly specified)
inactive: Activity (Human alphaherpesvirus 2) | Activity [1] | Activity (Human alphaherpesvirus 1) | Activity [2] | Activity (Coxsackievirus B4 [3]) | Activity (Vaccinia virus) | Activity (Punta Toro virus) | Activity [4] | Activity [5] | Activity (Human alphaherpesvirus 3) | Activity [6] | Activity [8] | Activity (Cytomegalovirus) | Activity (Human respirovirus 3) | Activity (Coxsackievirus B4 [9]) | Activity (Sindbis virus)
18 µM: IC50 (NCI-H460)
15 µM: IC50 (SW-620)
24 µM: IC50 (L1210)
16 µM: IC50 (MCF7) | IC50 [10]
28 µM: IC50 [7]
11 µM: IC50 (CCRF-CEM)
17 µM: IC50 (HeLa)
8 µM: IC50 (MIA PaCa-2)

CC(C(=O)NCCCO)c1cccc(Oc2ccccc2)c1 (stereo unspecified)
230 µM: IC50 (L1210)
inactive: Activity (Human alphaherpesvirus 2) | Activity [1] | Activity (Human alphaherpesvirus 1) | Activity [2] | Activity (Coxsackievirus B4 [3]) | Activity (Vaccinia virus) | Activity (Punta Toro virus) | Activity [4] | Activity [5] | Activity (Human alphaherpesvirus 3) | Activity [6] | Activity [8] | Activity (Cytomegalovirus) | Activity (Human respirovirus 3) | Activity (Coxsackievirus B4 [9]) | Activity (Sindbis virus)
> 100 µM: IC50 (HeLa) | IC50 (MIA PaCa-2) | IC50 (NCI-H460) | IC50 (SW-620) | IC50 (MCF7)
71 µM: IC50 (CCRF-CEM)
99 µM: IC50 [7]

CC(C(=O)NCCCO)c1cccc(C(=O)c2ccccc2)c1 (stereo unspecified)
inactive: Activity (Human alphaherpesvirus 2) | Activity [1] | Activity (Human alphaherpesvirus 1) | Activity [2] | Activity (Coxsackievirus B4 [3]) | Activity (Vaccinia virus) | Activity (Punta Toro virus) | Activity [4] | Activity [5] | Activity (Human alphaherpesvirus 3) | Activity [6] | Activity [8] | Activity (Cytomegalovirus) | Activity (Human respirovirus 3) | Activity (Coxsackievirus B4 [9]) | Activity (Sindbis virus)
273 µM: IC50 (L1210)
71 µM: IC50 (CCRF-CEM)
97 µM: IC50 [7]
> 100 µM: IC50 (HeLa) | IC50 (MIA PaCa-2) | IC50 (NCI-H460) | IC50 (SW-620) | IC50 (MCF7)

COc1ccc2c(c1)c(CC(=O)NCCCO)c(C)n2C(=O)c1ccc(Cl)cc1
44 µM: IC50 (MIA PaCa-2)
113 µM: IC50 [7]
26 µM: IC50 (HeLa)
47 µM: IC50 (SW-620)
179 µM: IC50 (L1210)
inactive: Activity (Human alphaherpesvirus 2) | Activity [1] | Activity (Human alphaherpesvirus 1) | Activity [2] | Activity (Coxsackievirus B4 [3]) | Activity (Vaccinia virus) | Activity (Punta Toro virus) | Activity [4] | Activity [5] | Activity (Human alphaherpesvirus 3) | Activity [6] | Activity [8] | Activity (Cytomegalovirus) | Activity (Human respirovirus 3) | Activity (Coxsackievirus B4 [9]) | Activity (Sindbis virus)
78 µM: IC50 (CCRF-CEM)
22 µM: IC50 (MCF7)
> 100 µM: IC50 (NCI-H460)
